In brackets after ≈: the same amount, converted by molar mass. Several values for one entry are separate records, joined by “and”; a condition that tells them apart may be missing. Equal values may be shown once. Read-outs that look alike come from different tables or passages of the source.
Legend:
[1] = Desorption kinetics of bisphenols from bisphenol-attached PVC microplastics; assay type: physicochemical
How it was run: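 Bisphenol-loaded PVC from the adsorption step was placed in water or simulated intestinal fluid (NaCl 0.12 M, Na2CO3 0.02 M, sodium taurocholate 15.5 mM) in sealed 1 L glass bottles. Bottles were agitated rotationally at 200 rpm in an oil bath. Bisphenol was measured in filtered supernatant at intervals from 0 to 75 h. Run in triplicate.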

Desorption isotherms = assay type: physicochemical
[2] = Adsorption of bisphenols onto PVC microplastics; assay type: physicochemical; details: 1.5 g PVC microplastics in 1 L, 48 h, room temperature
How it was run: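 Each bisphenol was dissolved in ethanol, then diluted in a 1 L glass bottle to initial concentrations of 0 to 1.0 mg L-1. PVC microplastics were added, and bottles were shaken at 200 rpm until adsorption equilibrium. Supernatants were filtered through a glass microfiber filter before bisphenol quantification. Run in triplicate.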

[3] = system: grass carp hepatocyte cell line, L8824; assay: cells; assay type: cell-based; details: for Cytotoxicity (proliferation reduction), L8824: high concentration (2 mg L^−1)
[4] = system: human breast adenocarcinoma cells, MCF-7; assay: cells; assay type: cell-based; details: for Cytotoxicity (proliferation reduction), MCF-7: high concentration (2 mg L^−1)
[5] = water, ref Wu et al.^3; cited from earlier work
[6] = assay type: physicochemical; details: high concentration (2 mg L^−1)
[7] = Physicochemical properties of the five bisphenols; details: calculated from log Kow and pKa
[8] = calculated for concentration desorbed in warm-I
[9] = calculated for concentration desorbed in water
[10] = read-out: IC50 to L8824, 72 h exposure, 291 K, MTT
[11] = read-out: IC50 to MCF-7, 72 h exposure, 311 K, MTT

SMILES: CCC(C)(c1ccc(O)cc1)c1ccc(O)cc1 [BPB, bisphenol B]
- Fslow, slow fraction ([1]; cold-I, pH 7.5, 291 K): 0.456±0.005
- Fvs, very slow fraction ([1]; cold-I, pH 7.5, 291 K): 0.059±0.001
- krap, rapid desorption rate constant ([1]; cold-I, pH 7.5, 291 K): 0.864±0.209 10^-2 h^-1
- kslow, slow desorption rate constant ([1]; cold-I, pH 7.5, 291 K): 10.80±0.737 10^-4 h^-1
- kvs, very slow desorption rate constant ([1]; cold-I, pH 7.5, 291 K): 7.718±0.488 10^-5 h^-1
- Fslow, slow fraction ([1]; warm-I, pH 6.5, 311 K): 0.308±0.003
- Fvs, very slow fraction ([1]; warm-I, pH 6.5, 311 K): 0.010±0.001
- krap, rapid desorption rate constant ([1]; warm-I, pH 6.5, 311 K): 2.479±0.452 10^-2 h^-1
- kslow, slow desorption rate constant ([1]; warm-I, pH 6.5, 311 K): 18.90±2.818 10^-4 h^-1
- kvs, very slow desorption rate constant ([1]; warm-I, pH 6.5, 311 K): <0.01 10^-5 h^-1
- Fslow, slow fraction ([1]; water, pH 7.0, 291 K): 0.293±0.006
- Fvs, very slow fraction ([1]; water, pH 7.0, 291 K): 0.046±0.002
- krap, rapid desorption rate constant ([1]; water, pH 7.0, 291 K): 0.777±0.285 10^-2 h^-1
- kslow, slow desorption rate constant ([1]; water, pH 7.0, 291 K): 6.751±0.274 10^-4 h^-1
- kvs, very slow desorption rate constant ([1]; water, pH 7.0, 291 K): 6.992±0.534 10^-5 h^-1
- HI, hysteresis index (Desorption isotherms; warm-I): <0
- kFd, Freundlich constant for desorption (Desorption isotherms; warm-I (Table 2)): 0.428 mg^−1/n·L^−1/n·g^−1
- n, surface heterogeneity constant (desorption) (Desorption isotherms; warm-I (Table 2)): 1.179
- HI, hysteresis index (Desorption isotherms; water): 0.304
- kFd, Freundlich constant for desorption (Desorption isotherms; water (Table 2)): 1.542 mg^−1/n·L^−1/n·g^−1
- n, surface heterogeneity constant (desorption) (Desorption isotherms; water (Table 2)): 1.237
- amount of bisphenol adsorbed on the PVC [2]: 0.23 mg/g
- IC50 ([3]; Hepatocyte, 72 h, read-out: IC50 to L8824, 72 h exposure, 291 K, MTT): 2.34 ± 0.23 µg/mL
- Cytotoxicity (proliferation reduction), L8824 [3, 8]: 36.95%
- Cytotoxicity (proliferation reduction), L8824 [3, 9]: 26.25%
- IC50 [3, 10]: 9.67 ± 0.92 µM
- IC50 ([4]; Homo sapiens, MCF7, 72 h, read-out: IC50 to MCF-7, 72 h exposure, 311 K, MTT): 21.6 µM and 5.25 µg/mL
- Cytotoxicity (proliferation reduction), MCF-7 [4, 8]: 29.53%
- Cytotoxicity (proliferation reduction), MCF-7 [4, 9]: 18.79%
- kFa, Freundlich constant for adsorption [5]: 1.182 mg^−1/n·L^−1/n·g^−1
- n, surface heterogeneity constant (adsorption) [5]: 1.16

SMILES: Oc1ccc(Cc2ccc(O)cc2)cc1 [BPF, bisphenol F]
- Fslow, slow fraction ([1]; cold-I, pH 7.5, 291 K): 0.335±0.002
- krap, rapid desorption rate constant ([1]; cold-I, pH 7.5, 291 K): 0.662±0.241 10^-2 h^-1
- kslow, slow desorption rate constant ([1]; cold-I, pH 7.5, 291 K): 6.906±0.579 10^-4 h^-1
- kvs, very slow desorption rate constant ([1]; cold-I, pH 7.5, 291 K): 2.367±0.112 10^-5 h^-1
- Fslow, slow fraction ([1]; warm-I, pH 6.5, 311 K): 0.308±0.003
- Fvs, very slow fraction ([1]; warm-I, pH 6.5, 311 K): 0.005±0.001
- krap, rapid desorption rate constant ([1]; warm-I, pH 6.5, 311 K): 1.744±0.373 10^-2 h^-1
- kslow, slow desorption rate constant ([1]; warm-I, pH 6.5, 311 K): 9.877±1.415 10^-4 h^-1
- kvs, very slow desorption rate constant ([1]; warm-I, pH 6.5, 311 K): 5.778±0.325 10^-5 h^-1
- Fslow, slow fraction ([1]; water, pH 7.0, 291 K): 0.371±0.004
- Fvs, very slow fraction ([1]; water, pH 7.0, 291 K): 0.051±0.002
- krap, rapid desorption rate constant ([1]; water, pH 7.0, 291 K): 0.619±0.179 10^-2 h^-1
- kslow, slow desorption rate constant ([1]; water, pH 7.0, 291 K): 6.659±0.441 10^-4 h^-1
- kvs, very slow desorption rate constant ([1]; water, pH 7.0, 291 K): <0.01 10^-5 h^-1
- HI, hysteresis index (Desorption isotherms; warm-I): <0
- kFd, Freundlich constant for desorption (Desorption isotherms; warm-I (Table 2)): 0.388 mg^−1/n·L^−1/n·g^−1
- n, surface heterogeneity constant (desorption) (Desorption isotherms; warm-I (Table 2)): 1.186
- HI, hysteresis index (Desorption isotherms; water): 0.252
- kFd, Freundlich constant for desorption (Desorption isotherms; water (Table 2)): 0.720 mg^−1/n·L^−1/n·g^−1
- n, surface heterogeneity constant (desorption) (Desorption isotherms; water (Table 2)): 1.594
- amount of bisphenol adsorbed on the PVC [2]: 0.16 mg/g
- IC50 to L8824 ([3]; 72 h exposure, 291 K, MTT): 2.26 ± 0.43 µg/mL (≈ 11.3 µM)
- Cytotoxicity (proliferation reduction), L8824 [3, 8]: 33.24%
- Cytotoxicity (proliferation reduction), L8824 [3, 9]: 27.15%
- IC50 [3, 10]: 11.3 ± 2.12 µM
- IC50 to MCF-7 ([4]; 72 h exposure, 311 K, MTT): 6.39 ± 0.34 µg/mL (≈ 31.9 µM)
- Cytotoxicity (proliferation reduction), MCF-7 [4, 8]: 26.54%
- Cytotoxicity (proliferation reduction), MCF-7 [4, 9]: 20.83%
- IC50 [4, 11]: 31.9 ± 1.69 µM
- desorbed concentration, Warm-I [6]: 0.59 mg/L
- log Dow [7]: 2.80
- kFa, Freundlich constant for adsorption [5]: 0.575 mg^−1/n·L^−1/n·g^−1
- n, surface heterogeneity constant (adsorption) [5]: 1.13

SMILES: O=S(=O)(c1ccc(O)cc1)c1ccc(O)cc1 [BPS, bisphenol S]
- Fslow, slow fraction ([1]; cold-I, pH 7.5, 291 K): 0.383±0.001
- Fvs, very slow fraction ([1]; cold-I, pH 7.5, 291 K): 0.085±0.002
- krap, rapid desorption rate constant ([1]; cold-I, pH 7.5, 291 K): 0.587±0.228 10^-2 h^-1
- kslow, slow desorption rate constant ([1]; cold-I, pH 7.5, 291 K): 7.612±0.336 10^-4 h^-1
- kvs, very slow desorption rate constant ([1]; cold-I, pH 7.5, 291 K): 12.03±0.685 10^-5 h^-1
- Fslow, slow fraction ([1]; warm-I, pH 6.5, 311 K): 0.325±0.005
- Fvs, very slow fraction ([1]; warm-I, pH 6.5, 311 K): <0.001
- krap, rapid desorption rate constant ([1]; warm-I, pH 6.5, 311 K): 1.497±0.391 10^-2 h^-1
- kslow, slow desorption rate constant ([1]; warm-I, pH 6.5, 311 K): 10.00±1.191 10^-4 h^-1
- kvs, very slow desorption rate constant ([1]; warm-I, pH 6.5, 311 K): 11.338±0.322 10^-5 h^-1
- Fslow, slow fraction ([1]; water, pH 7.0, 291 K): 0.410±0.007
- Fvs, very slow fraction ([1]; water, pH 7.0, 291 K): 0.028±0.002
- krap, rapid desorption rate constant ([1]; water, pH 7.0, 291 K): 0.580±0.174 10^-2 h^-1
- kslow, slow desorption rate constant ([1]; water, pH 7.0, 291 K): 6.789±0.198 10^-4 h^-1
- kvs, very slow desorption rate constant ([1]; water, pH 7.0, 291 K): <0.01 10^-5 h^-1
- kFd, Freundlich constant for desorption (Desorption isotherms; warm-I (Table 2)): 0.341 mg^−1/n·L^−1/n·g^−1
- n, surface heterogeneity constant (desorption) (Desorption isotherms; warm-I (Table 2)): 1.207
- kFd, Freundlich constant for desorption (Desorption isotherms; water (Table 2)): 0.602 mg^−1/n·L^−1/n·g^−1
- amount of bisphenol adsorbed on the PVC [2]: 0.15 mg/g
- IC50 to L8824 ([3]; 72 h exposure, 291 K, MTT): 8.98 ± 1.51 µg/mL (≈ 35.9 µM)
- IC50 [3, 10]: 35.9 ± 6.01 µM
- IC50 to MCF-7 ([4]; 72 h exposure, 311 K, MTT): 14.50 ± 1.95 µg/mL (≈ 57.9 µM)
- IC50 [4, 11]: 57.9 ± 7.76 µM
- kFa, Freundlich constant for adsorption [5]: 0.503 mg^−1/n·L^−1/n·g^−1
- n, surface heterogeneity constant (adsorption) [5]: 1.15
